Assay [1] concerns Mus musculus. Kind of assay: Percent inhibition of muscle relaxant profile evaluated by straub tail assay when administered intraperitoneally at 100 mg/kg in mouse. Format: functional. The following applies: route intraperitoneal; for % effect at 100 mg/kg: Mus musculus. The essentials: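 Morphine-induced Straub tail model of muscle relaxant activity, mouse. Compound given intraperitoneally at 100 mg/kg and read out as % inhibition.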

The subject of assay [2] is Rattus norvegicus. Kind of assay: Antiinflammatory activity against 3h carrageenan pleurisy (cells) in rat at 20 mg/kg peroral administration. The assay is classed as functional. The following applies: route oral. The essentials:
(§1)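 Rat 3 h carrageenan pleurisy model, read out as pleural cell count and as edema. Compounds given orally, either as % inhibition at 20 mg/kg or as ED50 in mg/kg. Each compound tested two or three times.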

Assay [3] has as its system Rattus norvegicus. Kind of assay: Antiinflammatory activity against 3h carrageenan pleurisy (edma) in rat at 20 mg/kg peroral administration. Format: functional. The following applies: route oral. An outline of the steps:
as §1

For assay [4], the system named is Rattus norvegicus. Briefly: Percent inhibition of analgesia activity when administered perorally at 20 mg/kg in rat. Format: functional. The essentials: (§2)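 Rat trypsin hyperalgesia model for mild analgesia. Compounds given orally, either as % inhibition at 20 mg/kg or as ED50 in mg/kg. Each compound tested two or three times.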
The species named for assay [5] is Rattus norvegicus. Kind of assay: Antiinflammatory activity against trypsin hyperalgesia in rat at peroral dose of compound. The note with it: po.
Assay [6] is described as follows: Ratio of rotarod to that of staub tail; ND is activity not determined. Format: functional. The essentials:
(§3)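 Oral rotorod ED50 divided by oral Straub tail ED50, both in mouse, as an index of sedative potential. Each ED50 from at least three doses, N=6 animals per dose.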
(In general: Falling from the rotarod earlier than controls is read as motor impairment.)

For assay [7], the system named is Mus musculus. Briefly: Effective dose required for muscle relaxant profile evaluated by straub tail assay when administered perorally in mouse. The assay is classed as functional. The note with it: po. An outline of the steps:
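Morphine-induced Straub tail model of muscle relaxant activity, mouse, with oral dosing. Oral testing followed only where ip inhibition at 100 mg/kg exceeded 50%. At least three doses, N=6 animals per dose group. ED50 in mg/kg.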

Assay [8] concerns Mus musculus. Kind of assay: Effective dose required for muscle relaxant profile in mouse by rotarod assay, when compound administered perorally. The assay is classed as functional. The note with it: po. The essentials:
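Rotorod model of sedation, mouse, with oral dosing. Used for compounds that passed the Straub tail ip screen. At least three doses, N=6 animals per dose group. ED50 in mg/kg.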

Assay [9] concerns Rattus norvegicus. Briefly: Inhibition of trypsin hyperalgesia when administered perorally in rat. The assay is classed as functional. An outline of the steps: as §2
Assay [10] in a line: Ratio of rotarod to that of staub tail. Format: functional. An outline of the steps:
as §3

Assay [11] can be described thus: Ratio of rotarod to that of straub tail. The assay is classed as functional. An outline of the steps:
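Ratio of oral rotorod ED50 (sedation) to oral ED50 in the morphine-induced Straub tail test. Only compounds giving >50% inhibition in the Straub tail test at 100 mg/kg ip went on to oral testing in both assays. Each assay generally used at least three doses with N=6 animals per dose group; variability approximately 15%.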

The test system of assay [12] is Rattus norvegicus. Briefly: Antiinflammatory activity against 3h carrageenan pleurisy (cells) in rat peroral administration. Format: functional. The following applies: po. The essentials: as §1
Assay [13] has as its system Rattus norvegicus. Kind of assay: Antiinflammatory activity against 3h carrageenan pleurisy (edma) in rat peroral administration. The assay is classed as functional. The note with it: po. An outline of the steps:
as §1

Assay [14] relates to Rattus norvegicus. Kind of assay: Antiinflammatory activity against 3h carrageenan pleurisy (edma) in rat mg/kg peroral administration. The assay is classed as functional. The note with it: po. An outline of the steps: as §1
Where [15] appears, read: Rattus norvegicus, po, read-out: ED50.

What is called inhibition in vivo is the relative decrease from the control value, in per cent. Low values mean a response near the control, high ones a response far below the control. In [1] (ip), `CNC(=O)/C=C1\CCc2cc(Cl)cc(Cl)c21` showed a % effect at 100 mg/kg of 50%. In addition, the inhibition in vivo at 20 mg/kg in [2] turned out to be 0%; in assay [3], 34%; in assay [4] (Rattus norvegicus, po), 22%.
Broadly, the ED50 is the dose at which the effect has come halfway, by size or by number of responders. The compound `COc1ccc2cc([C@H](C)C(=O)O)ccc2c1` [NAPROXEN] yielded an ED50 in [5] of 14 mg/kg.
In the case of `NC(=O)/C=C1\CCc2c(Cl)cc(F)cc21` (stereo in doubt) [listing 1 of 2 here], the Ratio in assay [6] was determined as 1.3.
As to `O=C(/C=C1\CCc2c(Cl)cc(F)cc21)NC1CC1`, the ED50 in [7] was determined as 44 mg/kg; in [8], 44 mg/kg; in assay [9] (setting [15]), 0.9 mg/kg. Besides, in [1] (ip), the % effect at 100 mg/kg is 100%. Besides, the Ratio in [10] came out at 1. Moreover, the inhibition in vivo at 20 mg/kg in [4] (Rattus norvegicus, po) is 75%.
Consider `NC(=O)/C=C1\CCc2cc(Cl)c(F)cc21`, for which the ED50 in assay [7] was 50 mg/kg; in assay [8] it was 56 mg/kg. Also, the % effect at 100 mg/kg in [1] (ip) is 100%. Besides, the Ratio in assay [10] worked out at 1.1. Further, the inhibition in vivo at 20 mg/kg in [4] (Rattus norvegicus, po) came to 19%.
For the compound `NC(=O)/C=C1\CCc2c(F)cc(F)cc21`, the ED50 in [7] amounted to 68.7 mg/kg; in assay [3], 15 mg/kg; in [12], 19 mg/kg; in [9] (setting [15]) it was 4 mg/kg. Besides, the inhibition in vivo at 100 mg/kg in assay [1] (ip) came out at 100%. For the same compound, in assay [11], the Ratio worked out at 2. For the same compound, the inhibition in vivo at 20 mg/kg in assay [4] (route oral) is 100%.
On to `NC(=O)/C=C1\CCc2c(Cl)cc(Cl)cc21`, for which the % effect in assay [1] amounted to 0%. Also, the ED50 in assay [12] was found to be 25 mg/kg; in assay [13], 20 mg/kg; in assay [9] (setting [15]) it was 4.1 mg/kg.
The compound `CNC(=O)/C=C1\CCc2c(Cl)cc(Cl)cc21` displayed an ED50 in [7] greater than 100 mg/kg. For the same compound, in assay [1] (ip), the % effect at 100 mg/kg came to 83%. Further, the inhibition in vivo at 20 mg/kg in assay [2] was 9%; in assay [4] (Rattus norvegicus, po), 12%.
In [1], `Cc1cc(F)cc2c1CC/C2=C\C(N)=O` yielded a % effect of 0%. The inhibition in vivo at 20 mg/kg was 11% in [2]; 24% in [3]; 92% in [4] (Rattus norvegicus, po). Besides, the ED50 in assay [9] (setting [15]) was 10 mg/kg.
`NC(=O)/C=C1\CCc2c(F)cc(Cl)cc21` registered a % effect at 100 mg/kg in assay [1] (ip) of 33%. For the same compound, the figures for the inhibition in vivo at 20 mg/kg in [2] and in assay [3] were 34% and 36%, respectively. Besides, the ED50 in assay [9] (setting [15]) is greater than 10 mg/kg.
Compound `O=C(/C=C1\CCc2c(F)cc(Cl)cc21)NC1CC1` came in with an inhibition in vivo at 20 mg/kg in [4] (Rattus norvegicus, po) of 31%.
For `NC(=O)/C=C1\CCc2c(Br)cc(F)cc21`, the ED50 in assay [12] and in assay [13] was greater than 20 mg/kg throughout.
For `CNC(=O)/C=C1\CCc2c(Cl)cc(F)cc21`, the % effect at 100 mg/kg in assay [1] (ip) stood at 50%. For the same compound, the values for the ED50 in assay [12], in assay [13] and in assay [9] (setting [15]) were 8 mg/kg, 5 mg/kg and 1.4 mg/kg, respectively. Besides, in assay [4] (route oral), the inhibition in vivo at 20 mg/kg is 100%.
`CNC(=O)/C=C1\CCc2c(C)cc(F)cc21` yielded a % effect at 100 mg/kg in assay [1] (ip) of 67%. The inhibition in vivo at 20 mg/kg in [2] was 15%; in [3], 40%; in assay [4] (Rattus norvegicus, po), 77%.
Consider `O=C(/C=C1\CCc2cc(Cl)c(F)cc21)NC1CC1`, for which testing at 20 mg/kg in assay [4] (Rattus norvegicus, po) gave an inhibition in vivo of 27%.
As to `Cc1cc(Cl)c2c(c1)/C(=C/C(N)=O)CC2`, the ED50 in assay [12] and in assay [14] was greater than 25 mg/kg each time.
As a reminder, the Inhibition is the relative decrease from the control value, in per cent. High values mean a strong effect, low ones a weak effect. In [1], `NC(=O)/C=C1\CCc2c(Cl)cc(F)cc21` (stereo in doubt; 3) returned a % effect of 0%. Also, the ED50 was found to be 11 mg/kg in assay [12], 11 mg/kg in assay [13] and 4 mg/kg in [9]. In assay [4] (route oral, 20 mg/kg), this compound gave an Inhibition of 79%.
As to `NC(=O)/C=C1\CCc2c(Cl)cc(F)cc21` (stereo in doubt) [listing 2 of 2 here], the figures for the ED50 in assay [7], in [8] and in [9] (setting [15]) were 73 mg/kg, 96 mg/kg and 7 mg/kg, respectively. Further, in assay [4] (Rattus norvegicus, po), the inhibition in vivo at 20 mg/kg was 70%.
In assay [1] (ip), `CNC(=O)/C=C1\CCc2cc(Cl)c(F)cc21` had a % effect at 100 mg/kg of 17%. The compound also had an inhibition in vivo at 20 mg/kg in assay [4] (Rattus norvegicus, po) of 22%.
As to `NC(=O)/C=C1\CCc2cc(Cl)cc(Cl)c21`, the ED50 in assay [7] was less than 100 mg/kg; in assay [8], 55 mg/kg; in assay [2], 5 mg/kg; in assay [3] it was 34 mg/kg; in [9] (setting [15]) it was greater than 10 mg/kg. The compound further had a % effect at 100 mg/kg in [1] (ip) of 100%. This compound gave an inhibition in vivo at 20 mg/kg in assay [4] (Rattus norvegicus, po) of 79%.
For `CC(C)Cc1ccc(C(C)C(=O)O)cc1` (centres undefined) [IBUPROFEN], the ED50 in [2] turned out to be 34 mg/kg; in [3] it was 8 mg/kg.
With `Cc1cc(F)cc2c1CC/C2=C\C(=O)NC1CC1`, the values for the inhibition in vivo at 20 mg/kg in assay [2], in [3] and in [4] (route oral) were 5%, 7% and 97%, respectively.

(Values after ChEMBL document CHEMBL1145956, “Indanylidenes. 2. Design and synthesis of (E)-2-(4-chloro-6-fluoro-1-indanylidene)-N-methylacetamide, a potent antiinflammatory and analgesic agent without centrally acting muscle relaxant activity” (2003).)
